In ChEMBL document CHEMBL1144018, “SAR studies of capsazepinoid bronchodilators. Part 2: Chlorination and catechol replacement in the A-ring” (Bioorg Med Chem, 2008):

Species on record: Homo sapiens
Test: Bronchorelaxing effect on LTD4-contracted small human lung airways assessed as remaining contraction at 10 uM after 1.5 hrs relative to control
Format: functional
Method in brief: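 Human small airways (0.5–1.5 mm diameter) from lung cancer patients, in vitro. Each preparation contracted with 10 nM LTD4 untreated, then again after 1.5 h exposure to 10 µM test compound. Value is the percent of the full LTD4 contraction that remains, given as arithmetic mean ± SEM with n in parentheses.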

In order of falling Activity:
1. O=C(O)c1cc2c(cc1C(=O)O)CN(C(=S)NCCc1ccc(Cl)cc1)CC2  99%
2. COC(=O)c1cc2c(cc1C(=O)OC)CN(C(=S)NCCc1ccc(Cl)cc1)CC2  87%
3. N#Cc1cc2c(cc1C#N)CN(C(=S)NCCc1ccc(Cl)cc1)CC2  84%
4. Oc1c(O)c(Cl)c2c(c1Cl)CCN(C(=S)NCCc1ccc(Cl)cc1)C2Cc1ccccc1 (stereo unspecified)  84%
5. S=C(NCCc1ccc(Cl)cc1)N1CCc2ccccc2C1  83%
6. Nc1ccc2c(c1)CN(C(=S)NCCc1ccc(Cl)cc1)CC2  79%
7. CS(=O)(=O)Nc1ccc2c(c1)CCN(C(=S)NCCc1ccc(Cl)cc1)C2  75%
8. Oc1cc2c(cc1Cl)CN(C(=S)NCCc1ccc(Cl)cc1)CC2  73%
9. CS(=O)(=O)Nc1ccc2c(c1)CN(C(=S)NCCc1ccc(Cl)cc1)CC2  72%
10. Oc1ccc2c(c1Cl)CCN(C(=S)NCCc1ccc(Cl)cc1)C2  69%
11. Oc1cc2c(cc1Cl)CCN(C(=S)NCCc1ccc(Cl)cc1)C2  69%
12. Oc1ccc2c(c1Cl)CCCN(C(=S)NCCc1ccc(Cl)cc1)C2  67%
13. Oc1cc2c(c(Cl)c1O)CN(C(=S)NCCc1ccc(Cl)cc1)C2  65%
14. Oc1cc2c(c(Cl)c1O)CCCN(C(=S)NCCc1ccc(Cl)cc1)C2  64%
15. Oc1cc2c(c(Cl)c1O)CN(C(=S)NCCc1ccc(Cl)cc1)CCC2  63%
16. Nc1ccc2c(c1)CCN(C(=S)NCCc1ccc(Cl)cc1)C2  62%
17. Oc1c(Cl)cc2c(c1Cl)CN(C(=S)NCCc1ccc(Cl)cc1)CC2  57%
18. Oc1cc2c(cc1Cl)CCCN(C(=S)NCCc1ccc(Cl)cc1)C2  56%
19. Oc1c(Cl)cc2c(c1Cl)CCN(C(=S)NCCc1ccc(Cl)cc1)C2  55%
20. Oc1cc2c(cc1Cl)CN(C(=S)NCCc1ccc(Cl)cc1)CCC2  49%
21. Oc1cc2c(c(Cl)c1O)CN(C(=S)NCCc1ccc(Cl)cc1)CC2  49%
22. CC1c2c(Cl)c(O)c(O)c(Cl)c2CCN1C(=S)NCCc1ccc(Cl)cc1 (stereo unspecified)  48%
23. Oc1ccc2c(c1Cl)CN(C(=S)NCCc1ccc(Cl)cc1)CC2  47%
24. Oc1ccc2c(c1Cl)CN(C(=S)NCCc1ccc(Cl)cc1)CCC2  46%
25. Oc1cc2c(c(Cl)c1O)CCN(C(=S)NCCc1ccc(Cl)cc1)C2  40%
26. Oc1c(O)c(Cl)c2c(c1Cl)CCCN(C(=S)NCCc1ccc(Cl)cc1)C2  38%
27. Oc1c(O)c(Cl)c2c(c1Cl)CN(C(=S)NCCc1ccc(Cl)cc1)C2  31%
28. CC1Cc2c(Cl)c(O)c(O)c(Cl)c2CN1C(=S)NCCc1ccc(Cl)cc1 (stereo unspecified)  31%
29. Oc1c(Cl)cc2c(c1Cl)CCCN(C(=S)NCCc1ccc(Cl)cc1)C2  30%
30. Oc1c(O)c(Cl)c2c(c1Cl)CCN(C(=S)NCCc1ccc(Cl)cc1)CC2  29%
31. Oc1c(O)c(Cl)c2c(c1Cl)CCN(C(=S)NCCc1ccc(Cl)cc1)C2  14%
